Seven compounds from ChEMBL document CHEMBL5705906 (Nat Commun, 2017) can be followed below.

Calls of active or inactive are those of the source. No cut-off for these calls is given here.

Assay [1] deals with BaF3. The experiment in a line: Inhibition of EGFR-C797S/T790M/L858R mutant expressed in mouse BaF3 cells assessed as inhibition of ERK phosphorylation at 10 to 1000 nM incubated for 6 hrs by Western blotting analysis. Type of assay: cell-based. The settings on record: dose 10-1000 nM. The method, boiled down: (§1)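 Ba/F3 cells expressing EGFR-L858R-series mutants treated with inhibitors for 6 h. SDS lysates quantified by BCA, run on SDS-PAGE and blotted to PVDF. Probed for phospho-EGFR (Tyr1068), total EGFR and downstream phospho-proteins.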
(In western blotting, separated proteins are transferred to a membrane and probed.)

The test system of assay [2] is BaF3. The experiment in a line: Inhibition of EGFR-C797S/T790M/L858R mutant in mouse BaF3 cells assessed as inhibition of EGFR phosphorylation at 10 to 1000 nM incubated for 6 hrs by Western blotting analysis. Type of assay: cell-based. The settings on record: dose 10-1000 nM. The procedure, abridged:
as §1

The test system of assay [3] is BaF3. The experiment in a line: Inhibition of EGFR-C797S/T790M/L858R mutant in mouse BaF3 cells assessed as inhibition of S6 phosphorylation at 10 to 1000 nM incubated for 6 hrs by Western blotting analysis. The class given is cell-based. The conditions noted are these: dose 10-1000 nM. The procedure, abridged: as §1
The test system of assay [4] is BaF3. The experiment in a line: Inhibition of EGFR-C797S/T790M/L858R mutant expressed in mouse BaF3 cells assessed as inhibition of Akt phosphorylation at 10 to 1000 nM incubated for 6 hrs by Western blotting analysis. The class given is cell-based. The conditions noted are these: dose 10-1000 nM. The procedure, abridged:
as §1

Assay [5] deals with BaF3. The experiment in a line: Inhibition of EGFR-C797S/T790M/del19 mutant in mouse BaF3 cells assessed as reduction in Akt phosphorylation at 10 to 1000 nM by Western blotting analysis. The class given is cell-based. The conditions noted are these: dose 10-1000 nM.
The subject of assay [6] is BaF3. The experiment in a line: Inhibition of EGFR-C797S/T790M/del19 mutant in mouse BaF3 cells assessed as reduction in Akt protein level at 10 to 1000 nM by Western blotting analysis. The class given is cell-based. The conditions noted are these: dose 10-1000 nM.
For assay [7], the system named is PC-9. The assay can be described thus: Inhibition of EGFR T790M/del19 mutant in human PC-9 cells assessed as reduction in S6 phosphorylation at 10 to 1000 nM by Western blotting analysis. The class given is cell-based. The settings on record: dose 10-1000 nM.
For the next assay, the system named is A549. The assay can be described thus: Anticancer activity against KRAS-mutated human A549 cells assessed as reduction in cell viability at 1 to 10000 nM incubated for 72 hrs by CellTiter-Glo assay. The settings on record: dose 1-10000 nM. The class given is functional, cell-based. (In general: ATP-based viability assays read luminescence as a measure of living cells.)

The subject of a further assay is NCI-H460. The experiment in a line: Anticancer activity against KRAS-mutated human NCI-H460 cells assessed as reduction in cell viability at 1 to 10000 nM incubated for 72 hrs by CellTiter-Glo assay. Type of assay: functional, cell-based. The settings on record: dose 1-10000 nM.
The test system of assay [8] is BaF3. The assay can be described thus: Inhibition of EGFR-C797S/T790M/del19 mutant in mouse BaF3 cells assessed as reduction in ERK phosphorylation at 10 to 1000 nM by Western blotting analysis. Type of assay: cell-based. The conditions noted are these: dose 10-1000 nM.
In assay [9] the test system is PC-9. The experiment in a line: Inhibition of EGFR T790M/del19 mutant in human PC-9 cells assessed as reduction in EGFR phosphorylation at 10 to 1000 nM by Western blotting analysis. The class given is cell-based. The conditions noted are these: dose 10-1000 nM.
Assay [10] deals with BaF3. The assay can be described thus: Inhibition of EGFR-C797S/T790M/del19 mutant in mouse BaF3 cells assessed as reduction in ERK protein level at 10 to 1000 nM by Western blotting analysis. The class given is cell-based. The conditions noted are these: dose 10-1000 nM.
Assay [11] has as its system BaF3. The experiment in a line: Inhibition of EGFR-C797S/T790M/del19 mutant in mouse BaF3 cells assessed as reduction in EGFR phosphorylation at 10 to 1000 nM by Western blotting analysis. The class given is cell-based. The conditions noted are these: dose 10-1000 nM.
Assay [12] relates to BaF3. The experiment in a line: Inhibition of EGFR-C797S/T790M/del19 mutant in mouse BaF3 cells assessed as reduction in S6 phosphorylation at 10 to 1000 nM by Western blotting analysis. Type of assay: cell-based. The settings on record: dose 10-1000 nM.
In assay [13] the test system is PC-9. The experiment in a line: Inhibition of EGFR T790M/del19 mutant in human PC-9 cells assessed as reduction in ERK phosphorylation at 10 to 1000 nM by Western blotting analysis. The class given is cell-based. The conditions noted are these: dose 10-1000 nM.
Assay [14] relates to PC-9. The assay can be described thus: Inhibition of EGFR T790M/del19 mutant in human PC-9 cells assessed as reduction in Akt phosphorylation at 10 to 1000 nM by Western blotting analysis. The settings on record: dose 10-1000 nM. Type of assay: cell-based.
The test system of assay [15] is BaF3. The assay can be described thus: Inhibition of EGFR-C797S/T790M/del19 mutant in mouse BaF3 cells assessed as reduction in S6 protein level at 10 to 1000 nM by Western blotting analysis. Type of assay: cell-based. The settings on record: dose 10-1000 nM.
Assay [16] relates to BaF3. The assay can be described thus: Inhibition of EGFR-C797S/T790M/del19 mutant in mouse BaF3 cells assessed as reduction in EGFR phosphorylation at 300 nM incubated for 6 hrs by Western blotting analysis. The class given is cell-based.
In assay [17] the test system is Epidermal growth factor receptor (Homo sapiens), P00533 [UNDEFINED MUTATION]. The conditions noted are these: PC-9, dose 10-1000 nM.
Chain of Epidermal growth factor receptor (Homo sapiens), P00533 [UNDEFINED MUTATION] (P00533 whole entry, looked up, change not shown): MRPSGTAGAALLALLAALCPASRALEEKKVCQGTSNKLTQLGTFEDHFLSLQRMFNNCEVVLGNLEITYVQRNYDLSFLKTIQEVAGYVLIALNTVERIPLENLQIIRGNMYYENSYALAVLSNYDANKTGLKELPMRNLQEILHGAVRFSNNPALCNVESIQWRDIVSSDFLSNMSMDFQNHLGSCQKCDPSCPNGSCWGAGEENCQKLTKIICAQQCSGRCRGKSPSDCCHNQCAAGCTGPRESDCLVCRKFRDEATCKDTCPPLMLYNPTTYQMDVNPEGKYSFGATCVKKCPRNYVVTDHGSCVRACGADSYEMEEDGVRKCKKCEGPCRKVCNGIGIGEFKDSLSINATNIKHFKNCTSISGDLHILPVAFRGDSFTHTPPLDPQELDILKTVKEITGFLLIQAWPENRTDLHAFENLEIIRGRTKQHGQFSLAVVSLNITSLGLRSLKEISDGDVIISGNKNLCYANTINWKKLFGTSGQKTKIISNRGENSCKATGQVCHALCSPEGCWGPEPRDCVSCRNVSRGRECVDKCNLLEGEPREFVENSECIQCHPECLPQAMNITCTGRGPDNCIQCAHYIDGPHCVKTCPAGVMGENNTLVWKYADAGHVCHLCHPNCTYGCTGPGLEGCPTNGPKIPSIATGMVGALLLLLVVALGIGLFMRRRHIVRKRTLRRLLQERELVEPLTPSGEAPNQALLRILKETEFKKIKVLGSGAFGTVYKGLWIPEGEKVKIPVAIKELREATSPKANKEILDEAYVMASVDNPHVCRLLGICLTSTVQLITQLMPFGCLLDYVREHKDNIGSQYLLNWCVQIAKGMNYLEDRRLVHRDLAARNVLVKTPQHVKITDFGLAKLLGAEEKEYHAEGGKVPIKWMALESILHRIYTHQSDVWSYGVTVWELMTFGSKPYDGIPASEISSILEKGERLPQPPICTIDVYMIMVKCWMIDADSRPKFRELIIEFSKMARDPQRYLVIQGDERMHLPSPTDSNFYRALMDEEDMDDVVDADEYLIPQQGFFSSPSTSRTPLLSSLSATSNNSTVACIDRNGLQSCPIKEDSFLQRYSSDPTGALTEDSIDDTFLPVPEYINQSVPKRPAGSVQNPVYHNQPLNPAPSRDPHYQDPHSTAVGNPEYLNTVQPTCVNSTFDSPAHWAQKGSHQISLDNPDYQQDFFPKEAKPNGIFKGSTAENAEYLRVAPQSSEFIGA
Assay [18] shares this test system. The settings on record: PC-9, dose 10-1000 nM. The source holds these as a separate data set.
For assay [19] the test system is unchanged. The conditions noted are these: PC-9, dose 10-1000 nM. The source holds these as a separate data set.
Assay [20] has the same test system. The settings on record: PC-9, dose 10-1000 nM. This is another data set of the same source.
Assay [21] has as its system PC-9. The class given is functional, organism-based. The conditions noted are these: Homo sapiens, dose 50.0 mg/kg, route po, time 60.0 day.
Assay [22] relates to Ba/F3 EGFR-Del19/T790M/C797S. The assay can be described thus: Cytotoxicity against mouse Ba/F3 EGFR-Del19/T790M/C797S cells assessed as inhibition of cell viability by measuring fold change at 300 nM incubated for 72 hrs in presence of cetuximab by CellTiter-Glo assay. The class given is functional, cell-based.
The test system of assay [23] is PC-9. The assay can be described thus: Anti-tumor activity against EGFR T790M/del19 mutant expressing gefitinib-resistant human PC-9 cells xenografted in Balb-c nu/nu mouse assessed as prolonged survival at 50 mg/kg, po administered for 42 days. Type of assay: functional, organism-based. The conditions noted are these: time 42.0 day.
Assay [24] relates to PC-9. Type of assay: functional, organism-based. The settings on record: Homo sapiens, dose 50.0 mg/kg, route po, time 15.0 day.
The test system of assay [25] is PC-9. The assay can be described thus: Anti-tumor activity against EGFR T790M/del19 mutant expressing gefitinib-resistant human PC-9 cells xenografted in Balb-c nu/nu mouse assessed as growth inhibition at 50 mg/kg, po administered for 42 days. Type of assay: functional, organism-based. The conditions noted are these: time 42.0 day. The procedure, abridged: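 Balb-c nu/nu mice were implanted subcutaneously with 6×10^6 PC9-triple-mutant or PC9-T790M cells in 100 µl 1:2 Matrigel. At a mean tumour volume of ~200 mm³, mice were randomized (top and bottom 5% excluded) and dosed once daily by oral gavage. Caliper volume (0.5×L×W²) was measured twice weekly and expressed relative to day 0. n≥6 per group; Mann-Whitney U test.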
In general terms: Xenograft models place foreign cells or tissue in a host animal.

The subject of assay [26] is PC-9. Type of assay: functional, organism-based. The conditions noted are these: Homo sapiens, dose 50.0 mg/kg, route po, time 60.0 day. This is another data set of the same source.

In the case of `COc1cc(N2CCC(N3CCN(C)CC3)CC2)ccc1Nc1ncnc(Nc2ccccc2S(=O)(=O)C(C)C)n1`, the inhibition result in the assay with BaF3 [1], in the assay with BaF3 [2], in the assay with BaF3 [3] and in the assay with BaF3 [4] was “inactive” throughout.
In the case of `CN(C)C/C=C/C(=O)Nc1cc2c(Nc3ccc(F)c(Cl)c3)ncnc2cc1O[C@H]1CCOC1` [AFATINIB], the inhibition result in the assay with BaF3 [5], in the assay with BaF3 [6], with BaF3 [8], in the assay with BaF3 [10], in the assay with BaF3 [11] and with BaF3 [12] was “inactive” each time. Moreover, in the assay with BaF3 [15], the inhibition result is “inactive”. In addition, the inhibition entry with PC-9 [7], in the assay with PC-9 [9], in the assay on PC-9 [13] and in the assay on PC-9 [14] was “Active” in each case. Also, the result in the assay on A549 and in the assay on NCI-H460 was Active.
For the compound `Cc1ccc(C(=O)Nc2ccc(CN3CCN(C)CC3)c(C(F)(F)F)c2)cc1C#Cc1cnc2cccnn12`, the inhibition result in the assay with BaF3 [16] was “inactive”.
Turning to `COc1cc(N2CCC(N)CC2)ccc1Nc1ncc(Cl)c(-c2c[nH]c3ccccc23)n1`, the inhibition result in [17], in assay [18], in [19] and in assay [20] was “Active” throughout.
On to `COc1cc(N2CCC(N3CCN(C)CC3)CC2)ccc1Nc1ncc(Cl)c(Nc2ccccc2S(=O)(=O)C(C)C)n1`, for which the inhibition result with BaF3 [1], in the assay on BaF3 [2], with BaF3 [3] and in the assay with BaF3 [4] was “inactive” in each case.
With `Cc1cc(Nc2ncc(Cl)c(Nc3ccccc3S(=O)(=O)C(C)C)n2)c(OC(C)C)cc1C1CCNCC1`, the inhibition result with BaF3 [1], in the assay with BaF3 [2], with BaF3 [3] and in the assay with BaF3 [4] was “inactive” each time.
With `C=CC(=O)Nc1cc(Nc2nccc(-c3cn(C)c4ccccc34)n2)c(OC)cc1N(C)CCN(C)C`, the inhibition entry in the assay on PC-9 [21], in the assay on PC-9 [7], with PC-9 [9], in the assay with PC-9 [13], in the assay on PC-9 [14] and in the assay with PC-9 [26] was “Active” throughout. The inhibition result with BaF3 [5], in the assay with BaF3 [6], in the assay with BaF3 [8], in the assay on BaF3 [10], with BaF3 [11] and in the assay with BaF3 [12] was “inactive” each time. Moreover, the inhibition entry with BaF3 [15] was “inactive”. For the same compound, the result in the assay with A549, in the assay on NCI-H460, with PC-9 [23] and in the assay on PC-9 [25] was Active. Besides, the result (in [22]; in the assay on PC-9 [24]) was inactive.
